Data published in ChEMBL document CHEMBL1268967, “Synthesis and biological evaluation of furoxan-based nitric oxide-releasing derivatives of glycyrrhetinic acid as anti-hepatocellular carcinoma agents” (Bioorg Med Chem Lett, 2010).
pIC50: −log10 of the molar value. Active and inactive are the calls of the source. The rule behind the calls is not given here.

Tests used:
[1] = Antiproliferative activity against human L02 cells at 10 uM after 24 hrs by MTT assay; type: cell-based; details: for Activity: l02, 24 h, 10 µM; for inhibition at 24 h, 10 µM: L02 cells
In short: (§1)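 Cells cultured in DMEM with 10% heat-inactivated fetal calf serum at 37 °C, 5% CO2, plated overnight and then exposed to 10 µM compound for 24 h. MTT was added for the last 4 h, formazan dissolved in DMSO and read at 570 nm. Values are mean % cytotoxicity ± SD from three separate experiments.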

Bel-7402 [2] = experiment: Antiproliferative activity against human Bel7402 cells at 10 uM after 24 hrs by MTT assay; type: functional; details: for inhibition of growth at 10 µM: Bel-7402, 24 h, read-out: GI; in short: as §1
Bel-7402 [3] = experiment: Antiproliferative activity against human Bel7402 cells after 24 hrs by MTT assay; type: functional, cell-based; details: Bel-7402, 24 h
In short: (§2)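 Cells grown in DMEM with 10% heat-inactivated fetal calf serum at 37 °C, 5% CO2; 3 × 10^5 cells/well plated overnight, then exposed in triplicate to a range of concentrations for 24 h. MTT (5 mg/mL) was added for the final 4 h, formazan dissolved in DMSO, absorbance at 570 nm. IC50 is the mean of dose–response curves from at least three independent experiments.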

HepG2 [4] = experiment: Antiproliferative activity against human HepG2 cells after 24 hrs by MTT assay; type: functional, cell-based; details: HepG2, 24 h; in short: as §2
HepG2 [5] = experiment: Induction of nitric oxide release in human HepG2 cells at 100 uM […] by Griess assay; type: functional, cell-based
Bel-7402 [6] = experiment: Induction of nitric oxide release in human Bel7402 cells at 100 uM […] by Griess assay; type: functional, cell-based
[7] = Toxicity in human L02 cells assessed as induction of nitric oxide release at 100 uM […] by Griess assay; type: cell-based; details: l02, 100 µM
Bel-7402 [8] = experiment: Induction of nitric oxide release in human Bel7402 cells at 5 uM for 24 hrs pretreated with hemoglobin for 1 hr by Griess assay; type: functional, cell-based
In short: (§3)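 BEL-7402 cells in 24-well plates were pretreated in triplicate with hemoglobin (0, 1, 5, 10 or 20 µM) for 1 h, then given compound at 5 or 10 µM for 24 h. NO in the cells was measured by Griess assay and reported as mean concentration for each condition.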

Bel-7402 [9] = experiment: Induction of nitric oxide release in human Bel7402 cells at 10 uM for 24 hrs pretreated with hemoglobin for 1 hr by Griess assay; type: functional, cell-based; in short: as §3
Bel-7402 [10] = experiment: Antiproliferative activity against human Bel7402 cells at 10 uM for 24 hrs pretreated with hemoglobin for 1 hr by MTT assay; type: functional, cell-based
In short: (§4)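 BEL-7402 cells in 24-well plates were pretreated in triplicate with hemoglobin (0, 1, 5, 10 or 20 µM) for 1 h as an NO scavenger. Compound was then added at 5 or 10 µM for 24 h and cytotoxicity read by MTT. Data are mean % cytotoxicity for each condition.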

Bel-7402 [11] = experiment: Antiproliferative activity against human Bel7402 cells at 5 uM for 24 hrs pretreated with hemoglobin for 1 hr by MTT assay; type: functional, cell-based; in short: as §4

Row | Compound | pIC50 (Bel-7402 [3]) | pIC50 (HepG2 [4]) | further results
1 | CC(O)CCOc1no[n+]([O-])c1S(=O)(=O)c1ccccc1 (centres undefined) |  |  | Activity [1]: Toxic; growth inhibition (GI) (Bel-7402 [2]): Active
2 | CC1(C)[C@@H](O)CC[C@]2(C)[C@H]3C(=O)C=C4[C@@H]5C[C@@](C)(C(=O)O)CC[C@]5(C)CC[C@@]4(C)[C@]3(C)CC[C@@H]12 [ENOXOLONE] | < 4.30 | < 4.30 | 
3 | O=S(=O)(c1ccccc1)c1c(OCCCCO)no[n+]1[O-] |  |  | Activity [1]: Toxic; growth inhibition (GI) (Bel-7402 [2]): Active
4 | CC(=O)O[C@H]1CC[C@]2(C)[C@H]3C(=O)C=C4[C@@H]5C[C@@](C)(C(=O)NCCOc6no[n+]([O-])c6S(=O)(=O)c6ccccc6)CC[C@]5(C)CC[C@@]4(C)[C@]3(C)CC[C@H]2C1(C)C | 4.85 | 4.62 | 
5 | CC(=O)O[C@H]1CC[C@]2(C)[C@H]3C(=O)C=C4[C@@H]5C[C@@](C)(C(=O)OCC#CCOc6no[n+]([O-])c6S(=O)(=O)c6ccccc6)CC[C@]5(C)CC[C@@]4(C)[C@]3(C)CC[C@H]2C1(C)C | 4.83 | 5.12 | 
6 | COC(=O)[C@@]1(C)CC[C@]2(C)CC[C@]3(C)C(=CC(=O)[C@@H]4[C@@]5(C)CC[C@H](OC(=O)CCC(=O)OCC#CCOc6no[n+]([O-])c6S(=O)(=O)c6ccccc6)C(C)(C)[C@@H]5CC[C@]43C)[C@@H]2C1 | 4.87 | 4.94 | 
7 | O=S(=O)(c1ccccc1)c1c(OC/C=C/CO)no[n+]1[O-] |  |  | Activity [1]: Toxic; growth inhibition (GI) (Bel-7402 [2]): Active
8 | CC(=O)O[C@H]1CC[C@]2(C)[C@H]3C(=O)C=C4[C@@H]5C[C@@](C)(C(=O)NCC(=O)OCCOCCOc6no[n+]([O-])c6S(=O)(=O)c6ccccc6)CC[C@]5(C)CC[C@@]4(C)[C@]3(C)CC[C@H]2C1(C)C | 5.02 | 5.19 | 
9 | COC(=O)[C@@]1(C)CC[C@]2(C)CC[C@]3(C)C(=CC(=O)[C@@H]4[C@@]5(C)CC[C@H](OC(=O)CCC(=O)OCCCOc6no[n+]([O-])c6S(=O)(=O)c6ccccc6)C(C)(C)[C@@H]5CC[C@]43C)[C@@H]2C1 | 5.04 | 4.87 | 
10 | O=S(=O)(c1ccccc1)c1c(OCCCO)no[n+]1[O-] |  |  | Activity [1]: Toxic; growth inhibition (GI) (Bel-7402 [2]): Active
11 | CC(=O)O[C@H]1CC[C@]2(C)[C@H]3C(=O)C=C4[C@@H]5C[C@@](C)(C(=O)OCCCOc6no[n+]([O-])c6S(=O)(=O)c6ccccc6)CC[C@]5(C)CC[C@@]4(C)[C@]3(C)CC[C@H]2C1(C)C | 4.81 | 4.94 | 
12 | COC(=O)[C@@]1(C)CC[C@]2(C)CC[C@]3(C)C(=CC(=O)[C@@H]4[C@@]5(C)CC[C@H](OC(=O)CCC(=O)OCCOCCOc6no[n+]([O-])c6S(=O)(=O)c6ccccc6)C(C)(C)[C@@H]5CC[C@]43C)[C@@H]2C1 | 4.70 | 4.80 | 
13 | O=S(=O)(c1ccccc1)c1c(OCC#CCO)no[n+]1[O-] |  |  | Activity [1]: Toxic; growth inhibition (GI) (Bel-7402 [2]): Active
14 | CC(=O)O[C@H]1CC[C@]2(C)[C@H]3C(=O)C=C4[C@@H]5C[C@@](C)(C(=O)OCCOCCOc6no[n+]([O-])c6S(=O)(=O)c6ccccc6)CC[C@]5(C)CC[C@@]4(C)[C@]3(C)CC[C@H]2C1(C)C | 4.67 | 4.50 | 

Further molecules by rising pIC50 (Bel-7402 [3]), results first:

Row | pIC50 (Bel-7402 [3]) | pIC50 (HepG2 [4]) | Compound | further results
15 | 5.09 | 4.44 | COC(=O)[C@@]1(C)CC[C@]2(C)CC[C@]3(C)C(=CC(=O)[C@@H]4[C@@]5(C)CC[C@H](OC(=O)CCC(=O)OCCCCOc6no[n+]([O-])c6S(=O)(=O)c6ccccc6)C(C)(C)[C@@H]5CC[C@]43C)[C@@H]2C1 | 
16 | 5.11 | 4.74 | COC(=O)[C@@]1(C)CC[C@]2(C)CC[C@]3(C)C(=CC(=O)[C@@H]4[C@@]5(C)CC[C@H](OC(=O)CCC(=O)OCCOc6no[n+]([O-])c6S(=O)(=O)c6ccccc6)C(C)(C)[C@@H]5CC[C@]43C)[C@@H]2C1 | 
17 | 5.42 | 4.83 | CC(=O)O[C@H]1CC[C@]2(C)[C@H]3C(=O)C=C4[C@@H]5C[C@@](C)(C(=O)OCCOc6no[n+]([O-])c6S(=O)(=O)c6ccccc6)CC[C@]5(C)CC[C@@]4(C)[C@]3(C)CC[C@H]2C1(C)C | 
18 | 5.42 | 5.29 | CC1(C)[C@@H](O)CC[C@]2(C)[C@H]3C(=O)C=C4[C@@H]5C[C@@](C)(C(=O)NCC(=O)OCCOCCOc6no[n+]([O-])c6S(=O)(=O)c6ccccc6)CC[C@]5(C)CC[C@@]4(C)[C@]3(C)CC[C@@H]12 | 
19 | 5.53 | 5.54 | COC(=O)[C@@]1(C)CC[C@]2(C)CC[C@]3(C)C(=CC(=O)[C@@H]4[C@@]5(C)CC[C@H](OC(=O)CCC(=O)NCCOc6no[n+]([O-])c6S(=O)(=O)c6ccccc6)C(C)(C)[C@@H]5CC[C@]43C)[C@@H]2C1 | 
20 | 5.61 | 5.13 | CC1(C)[C@@H](O)CC[C@]2(C)[C@H]3C(=O)C=C4[C@@H]5C[C@@](C)(C(=O)NCCOc6no[n+]([O-])c6S(=O)(=O)c6ccccc6)CC[C@]5(C)CC[C@@]4(C)[C@]3(C)CC[C@@H]12 | 
21 | 5.86 | 5.04 | CC1(C)[C@@H](O)CC[C@]2(C)[C@H]3C(=O)C=C4[C@@H]5C[C@@](C)(C(=O)NCC(=O)OCCOc6no[n+]([O-])c6S(=O)(=O)c6ccccc6)CC[C@]5(C)CC[C@@]4(C)[C@]3(C)CC[C@@H]12 | 
22 | 6.05 | 5.69 | COc1cccc2c1C(=O)c1c(O)c3c(c(O)c1C2=O)C[C@@](O)(C(=O)CO)C[C@@H]3O[C@H]1C[C@H](N)[C@H](O)[C@H](C)O1 [DOXORUBICIN] | 
23 | 6.08 | 5.47 | CC1(C)[C@@H](O)CC[C@]2(C)[C@H]3C(=O)C=C4[C@@H]5C[C@@](C)(C(=O)NCC(=O)OCC#CCOc6no[n+]([O-])c6S(=O)(=O)c6ccccc6)CC[C@]5(C)CC[C@@]4(C)[C@]3(C)CC[C@@H]12 | Activity (HepG2 [5]): Active; Activity (Bel-7402 [6]): Active; Activity [7]: Non-toxic; inhibition at 24 h, 10 µM [1]: < 18%; inhibition of growth at 10 µM (Bel-7402 [2]): > 83.5%
24 | 6.37 | 5.42 | CC1(C)[C@@H](O)CC[C@]2(C)[C@H]3C(=O)C=C4[C@@H]5C[C@@](C)(C(=O)NCC(=O)OCCCOc6no[n+]([O-])c6S(=O)(=O)c6ccccc6)CC[C@]5(C)CC[C@@]4(C)[C@]3(C)CC[C@@H]12 | Activity (HepG2 [5]): Active; Activity (Bel-7402 [6]): Active; Activity [7]: Non-toxic; inhibition at 24 h, 10 µM [1]: < 18%; inhibition of growth at 10 µM (Bel-7402 [2]): > 83.5%
25 | 6.60 | 5.17 | CC1(C)[C@@H](O)CC[C@]2(C)[C@H]3C(=O)C=C4[C@@H]5C[C@@](C)(C(=O)NCC(=O)OCCCCOc6no[n+]([O-])c6S(=O)(=O)c6ccccc6)CC[C@]5(C)CC[C@@]4(C)[C@]3(C)CC[C@@H]12 | Activity (HepG2 [5]): Active; Activity (Bel-7402 [6]): Active; Activity [7]: Non-toxic; growth inhibition (GI) (Bel-7402 [8]): inactive; growth inhibition (GI) (Bel-7402 [9]): inactive; inhibition at 24 h, 10 µM [1]: < 18%; inhibition of growth at 10 µM (Bel-7402 [2]): > 83.5%; Activity (Bel-7402 [10]): inactive; Activity (Bel-7402 [11]): inactive
